Reference: ChEMBL document CHEMBL1681705, “Optimisation of ITK inhibitors through successive iterative design cycles” (Bioorg Med Chem Lett, 2011)

Assays:
[1] = target: Ephrin type-A receptor 4 (Homo sapiens) (UniProt P54764); assay: Inhibition of EphA4 at 1 uM; values are per cent of control
[2] = target: Proto-oncogene tyrosine-protein kinase Src (Homo sapiens) (UniProt P12931); assay: Inhibition of c-SRC at 0.1 uM; values are per cent of control
[3] = target: Serine/threonine-protein kinase pim-2 (Homo sapiens) (UniProt Q9P1W9); assay: Inhibition of Pim-2 at 0.1 uM; values are per cent of control
[4] = target: Tyrosine-protein kinase Lck (Homo sapiens) (UniProt P06239); assay: Inhibition of Lck at 1 uM
Method in brief: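 Single-point screen within a 108-kinase selectivity panel. Each kinase was tested with inhibitor at 0.1 and 1.0 micromolar, and activity was recorded as percent inhibition.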

[5] = target: High affinity nerve growth factor receptor (Homo sapiens) (UniProt P04629); assay: Inhibition of TrkA at 1 uM; values are per cent of control
[6] = target: Ephrin type-A receptor 5 (Homo sapiens) (UniProt P54756); assay: Inhibition of EphA5 at 1 uM; values are per cent of control
[7] = target: Fibroblast growth factor receptor 1 (Homo sapiens) (UniProt P11362); assay: Inhibition of FGFR1 at 1 uM; values are per cent of control
[8] = target: MAP kinase-interacting serine/threonine-protein kinase 2 (Homo sapiens) (UniProt Q9HBH9); assay: Inhibition of Mnk2 at 1 uM; values are per cent of control
[9] = target: T1, Ephrin type-A receptor 3 (Homo sapiens) (UniProt P29320); assay: Inhibition of EphA3 at 1 uM; values are per cent of control
T1 sequence (whole entry): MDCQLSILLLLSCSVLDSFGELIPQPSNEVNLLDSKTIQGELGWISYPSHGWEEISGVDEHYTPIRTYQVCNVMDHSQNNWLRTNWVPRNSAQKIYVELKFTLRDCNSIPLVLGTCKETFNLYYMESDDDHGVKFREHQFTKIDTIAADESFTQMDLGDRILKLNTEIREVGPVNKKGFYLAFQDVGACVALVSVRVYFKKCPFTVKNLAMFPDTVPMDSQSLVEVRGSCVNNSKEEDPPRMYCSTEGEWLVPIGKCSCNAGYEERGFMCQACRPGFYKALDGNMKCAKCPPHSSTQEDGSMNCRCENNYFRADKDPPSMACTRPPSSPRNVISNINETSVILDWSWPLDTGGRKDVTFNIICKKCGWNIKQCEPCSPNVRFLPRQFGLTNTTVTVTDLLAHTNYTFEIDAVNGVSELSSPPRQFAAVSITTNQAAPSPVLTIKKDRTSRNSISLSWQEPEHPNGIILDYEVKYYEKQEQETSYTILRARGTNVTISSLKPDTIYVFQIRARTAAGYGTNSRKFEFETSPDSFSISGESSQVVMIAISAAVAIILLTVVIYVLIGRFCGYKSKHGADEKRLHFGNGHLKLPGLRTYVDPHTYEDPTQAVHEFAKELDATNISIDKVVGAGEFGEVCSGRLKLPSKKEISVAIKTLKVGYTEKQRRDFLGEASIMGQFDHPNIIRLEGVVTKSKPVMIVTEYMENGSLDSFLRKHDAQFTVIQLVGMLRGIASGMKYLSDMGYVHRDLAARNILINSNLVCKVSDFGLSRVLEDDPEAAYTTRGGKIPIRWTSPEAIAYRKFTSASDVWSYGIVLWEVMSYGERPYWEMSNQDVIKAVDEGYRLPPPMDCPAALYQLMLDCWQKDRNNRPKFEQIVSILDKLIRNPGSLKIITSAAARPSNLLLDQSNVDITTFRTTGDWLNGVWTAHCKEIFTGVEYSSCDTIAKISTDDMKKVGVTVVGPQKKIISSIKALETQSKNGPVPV

[10] = target: Epidermal growth factor receptor (Homo sapiens) (UniProt P00533); assay: Inhibition of EGFR at 1 uM; values are per cent of control
[11] = target: Serine/threonine-protein kinase SIK1 (Homo sapiens) (UniProt P57059); assay: Inhibition of SIK at 0.1 uM; values are per cent of control
[12] = target: Fibroblast growth factor receptor 3 (Homo sapiens) (UniProt P22607); assay: Inhibition of FGFR3 at 1 uM; values are per cent of control
[13] = target: Mitogen-activated protein kinase 1 (Homo sapiens) (UniProt P28482); assay: Inhibition of MAPK1 at 0.1 uM; values are per cent of control
[14] = target: Mitogen-activated protein kinase 10 (Homo sapiens) (UniProt P53779); assay: Inhibition of JNK3 at 1 uM
Method in brief: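 Single-point profiling in a panel of 108 kinases. Each selected inhibitor was tested at two concentrations, 0.1 and 1.0 micromolar. Values are reported as inhibition at each concentration.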

[15] = target: BDNF/NT-3 growth factors receptor (Homo sapiens) (UniProt Q16620); assay: Inhibition of TrkB at 0.1 uM; values are per cent of control
[16] = target: Protein kinase C theta type (Homo sapiens) (UniProt Q04759); assay: Inhibition of PKCtheta at 1 uM; values are per cent of control

BDNF/NT-3 growth factors receptor (Homo sapiens), sequence (Q16620 32-822 limits assumed): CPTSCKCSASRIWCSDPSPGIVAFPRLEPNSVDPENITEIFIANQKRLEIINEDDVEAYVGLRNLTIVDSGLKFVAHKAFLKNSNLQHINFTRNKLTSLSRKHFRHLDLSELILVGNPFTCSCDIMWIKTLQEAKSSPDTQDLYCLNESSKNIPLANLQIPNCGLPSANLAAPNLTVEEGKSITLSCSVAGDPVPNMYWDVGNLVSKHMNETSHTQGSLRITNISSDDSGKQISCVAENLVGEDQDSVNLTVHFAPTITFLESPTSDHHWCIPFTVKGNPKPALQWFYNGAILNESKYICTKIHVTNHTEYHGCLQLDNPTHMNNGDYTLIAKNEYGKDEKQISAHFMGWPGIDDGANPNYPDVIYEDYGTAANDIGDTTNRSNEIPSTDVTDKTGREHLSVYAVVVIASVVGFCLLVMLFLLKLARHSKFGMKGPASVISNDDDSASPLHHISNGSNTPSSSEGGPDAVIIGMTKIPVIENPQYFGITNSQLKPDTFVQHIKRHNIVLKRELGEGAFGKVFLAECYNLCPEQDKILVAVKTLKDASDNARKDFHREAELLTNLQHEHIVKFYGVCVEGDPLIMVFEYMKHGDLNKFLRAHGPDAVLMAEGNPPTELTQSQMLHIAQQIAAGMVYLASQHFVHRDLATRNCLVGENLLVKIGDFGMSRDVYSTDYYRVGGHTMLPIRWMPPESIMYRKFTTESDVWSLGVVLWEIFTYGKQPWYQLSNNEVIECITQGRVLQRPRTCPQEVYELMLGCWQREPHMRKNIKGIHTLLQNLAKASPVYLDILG
Ephrin type-A receptor 4 (Homo sapiens), sequence (P54764 whole entry): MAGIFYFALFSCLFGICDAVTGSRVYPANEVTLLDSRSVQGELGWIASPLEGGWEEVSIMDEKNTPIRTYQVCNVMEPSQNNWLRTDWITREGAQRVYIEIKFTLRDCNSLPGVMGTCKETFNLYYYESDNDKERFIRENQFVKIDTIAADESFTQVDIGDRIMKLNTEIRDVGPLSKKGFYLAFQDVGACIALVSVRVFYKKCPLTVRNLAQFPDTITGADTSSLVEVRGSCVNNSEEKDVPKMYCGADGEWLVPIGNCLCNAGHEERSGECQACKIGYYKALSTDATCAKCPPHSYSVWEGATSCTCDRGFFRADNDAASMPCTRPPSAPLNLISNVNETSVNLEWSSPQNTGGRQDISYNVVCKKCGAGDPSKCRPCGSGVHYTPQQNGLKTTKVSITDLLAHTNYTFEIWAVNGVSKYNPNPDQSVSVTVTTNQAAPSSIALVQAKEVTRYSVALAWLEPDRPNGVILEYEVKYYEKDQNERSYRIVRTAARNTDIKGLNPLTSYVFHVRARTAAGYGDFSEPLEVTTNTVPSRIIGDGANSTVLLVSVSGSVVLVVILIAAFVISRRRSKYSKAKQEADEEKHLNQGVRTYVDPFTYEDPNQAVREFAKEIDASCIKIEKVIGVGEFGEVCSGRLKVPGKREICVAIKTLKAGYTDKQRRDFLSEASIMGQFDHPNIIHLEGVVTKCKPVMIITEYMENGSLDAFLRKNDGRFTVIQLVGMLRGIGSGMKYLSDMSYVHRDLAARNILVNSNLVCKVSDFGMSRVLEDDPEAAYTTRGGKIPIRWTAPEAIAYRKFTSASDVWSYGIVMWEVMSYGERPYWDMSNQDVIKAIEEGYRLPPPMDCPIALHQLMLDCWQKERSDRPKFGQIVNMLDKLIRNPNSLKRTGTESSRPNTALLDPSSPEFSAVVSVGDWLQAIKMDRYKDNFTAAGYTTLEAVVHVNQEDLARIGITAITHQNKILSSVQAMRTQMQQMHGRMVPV
Serine/threonine-protein kinase SIK1 (Homo sapiens), sequence (P57059 whole entry): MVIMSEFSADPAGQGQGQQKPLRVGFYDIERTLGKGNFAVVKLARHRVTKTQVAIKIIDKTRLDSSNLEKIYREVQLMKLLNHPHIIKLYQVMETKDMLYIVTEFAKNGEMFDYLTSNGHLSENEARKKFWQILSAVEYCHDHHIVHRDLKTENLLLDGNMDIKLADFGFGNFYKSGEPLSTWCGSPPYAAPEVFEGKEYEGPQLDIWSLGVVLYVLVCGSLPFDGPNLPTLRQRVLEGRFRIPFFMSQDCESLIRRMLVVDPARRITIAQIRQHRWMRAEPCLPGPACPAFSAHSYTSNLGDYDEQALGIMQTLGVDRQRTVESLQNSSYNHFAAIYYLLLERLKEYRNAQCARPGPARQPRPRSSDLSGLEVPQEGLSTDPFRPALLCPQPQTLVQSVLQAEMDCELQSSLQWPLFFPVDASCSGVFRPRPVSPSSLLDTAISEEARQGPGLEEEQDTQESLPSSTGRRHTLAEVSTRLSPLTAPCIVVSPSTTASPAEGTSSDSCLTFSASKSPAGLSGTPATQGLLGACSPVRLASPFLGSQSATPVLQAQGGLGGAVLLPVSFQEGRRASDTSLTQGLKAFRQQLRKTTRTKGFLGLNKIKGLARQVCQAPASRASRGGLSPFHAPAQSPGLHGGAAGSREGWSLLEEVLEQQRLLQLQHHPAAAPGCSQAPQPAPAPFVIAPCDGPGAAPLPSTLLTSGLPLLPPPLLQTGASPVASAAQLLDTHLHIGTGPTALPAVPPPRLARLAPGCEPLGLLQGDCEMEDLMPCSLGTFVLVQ
Proto-oncogene tyrosine-protein kinase Src (Homo sapiens), sequence (P12931 2-536 limits assumed): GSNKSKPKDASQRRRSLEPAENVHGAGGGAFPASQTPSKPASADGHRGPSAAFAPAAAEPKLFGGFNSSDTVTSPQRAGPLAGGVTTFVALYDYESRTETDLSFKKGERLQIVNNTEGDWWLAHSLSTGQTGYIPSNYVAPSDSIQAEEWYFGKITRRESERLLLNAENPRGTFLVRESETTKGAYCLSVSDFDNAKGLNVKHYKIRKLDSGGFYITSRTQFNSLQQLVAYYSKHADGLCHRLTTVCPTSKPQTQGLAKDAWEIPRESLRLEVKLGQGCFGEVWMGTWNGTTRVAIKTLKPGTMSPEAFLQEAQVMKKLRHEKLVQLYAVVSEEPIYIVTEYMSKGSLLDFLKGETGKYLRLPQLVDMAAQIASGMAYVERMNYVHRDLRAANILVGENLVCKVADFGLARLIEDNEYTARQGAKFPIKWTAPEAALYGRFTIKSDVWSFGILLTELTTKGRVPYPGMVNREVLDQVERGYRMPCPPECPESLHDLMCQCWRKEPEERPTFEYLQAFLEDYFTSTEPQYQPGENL
Epidermal growth factor receptor (Homo sapiens), sequence (P00533 whole entry): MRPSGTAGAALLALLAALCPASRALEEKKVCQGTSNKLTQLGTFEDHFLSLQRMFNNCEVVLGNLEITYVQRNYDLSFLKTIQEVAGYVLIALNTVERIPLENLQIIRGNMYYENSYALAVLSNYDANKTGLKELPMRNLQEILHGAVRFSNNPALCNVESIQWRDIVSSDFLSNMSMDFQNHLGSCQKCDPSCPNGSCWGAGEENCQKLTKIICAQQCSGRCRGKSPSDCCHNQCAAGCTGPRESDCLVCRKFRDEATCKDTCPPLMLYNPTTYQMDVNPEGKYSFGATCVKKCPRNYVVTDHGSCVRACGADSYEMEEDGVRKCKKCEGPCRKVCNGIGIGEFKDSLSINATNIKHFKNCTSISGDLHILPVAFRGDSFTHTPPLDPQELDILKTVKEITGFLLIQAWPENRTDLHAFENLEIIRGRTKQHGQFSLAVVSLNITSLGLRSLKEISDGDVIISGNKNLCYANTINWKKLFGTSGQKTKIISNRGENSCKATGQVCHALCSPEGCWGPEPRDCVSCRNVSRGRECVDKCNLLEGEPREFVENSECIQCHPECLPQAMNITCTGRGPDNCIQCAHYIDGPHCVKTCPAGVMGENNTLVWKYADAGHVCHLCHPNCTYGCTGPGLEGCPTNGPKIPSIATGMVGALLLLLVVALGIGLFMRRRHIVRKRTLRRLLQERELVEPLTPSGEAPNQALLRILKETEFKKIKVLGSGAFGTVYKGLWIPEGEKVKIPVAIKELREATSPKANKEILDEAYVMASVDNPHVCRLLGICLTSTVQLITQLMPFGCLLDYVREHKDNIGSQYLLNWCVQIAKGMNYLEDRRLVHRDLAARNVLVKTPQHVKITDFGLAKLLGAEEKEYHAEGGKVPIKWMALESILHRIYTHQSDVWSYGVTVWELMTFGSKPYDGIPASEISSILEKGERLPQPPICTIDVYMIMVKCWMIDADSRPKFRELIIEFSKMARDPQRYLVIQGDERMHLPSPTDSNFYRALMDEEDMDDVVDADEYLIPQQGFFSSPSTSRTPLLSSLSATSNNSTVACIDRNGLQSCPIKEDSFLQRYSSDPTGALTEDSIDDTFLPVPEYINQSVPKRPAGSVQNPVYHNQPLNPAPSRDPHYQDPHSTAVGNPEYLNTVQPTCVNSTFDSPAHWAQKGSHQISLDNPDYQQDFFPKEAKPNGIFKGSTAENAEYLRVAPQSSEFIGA
MAP kinase-interacting serine/threonine-protein kinase 2 (Homo sapiens), sequence (Q9HBH9 whole entry, looked up): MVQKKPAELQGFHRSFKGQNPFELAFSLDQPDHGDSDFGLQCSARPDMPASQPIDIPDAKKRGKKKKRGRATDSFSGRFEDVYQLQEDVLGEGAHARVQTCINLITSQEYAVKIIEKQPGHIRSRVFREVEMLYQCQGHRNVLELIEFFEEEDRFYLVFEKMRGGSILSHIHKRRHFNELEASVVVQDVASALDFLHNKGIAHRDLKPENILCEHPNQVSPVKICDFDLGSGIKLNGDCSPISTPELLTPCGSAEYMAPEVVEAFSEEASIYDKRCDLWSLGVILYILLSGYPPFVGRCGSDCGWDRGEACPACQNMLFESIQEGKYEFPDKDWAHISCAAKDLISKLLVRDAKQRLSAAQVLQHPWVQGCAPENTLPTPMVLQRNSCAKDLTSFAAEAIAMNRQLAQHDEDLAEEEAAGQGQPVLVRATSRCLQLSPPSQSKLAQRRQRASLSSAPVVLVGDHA

residual activity [1] [%]	residual activity [2] [%]	residual activity [3] [%]	inhibition [4] [%]	residual activity [5] [%]	residual activity [6] [%]	residual activity [7] [%]	residual activity [8] [%]	residual activity [9] [%]	residual activity [10] [%]	residual activity [11] [%]	residual activity [12] [%]	residual activity [13] [%]	inhibition [14] [%]	residual activity [15] [%]	residual activity [16] [%]	SMILES
68	31	98	9	2	22	-2	44	14	-8	43	-3	88	91	1	6	Cc1ccc2cc(-c3n[nH]c4ccc(NC5CCN(Cc6ccccc6)CC5)cc34)[nH]c2c1
72	16	99	0	0	50	0	14	29	99	18	1	85	36	2	23	Cc1ccc2cc(-c3n[nH]c4ccc(NC5CCNC5)cc34)[nH]c2c1 (configuration not stated)
